Assay results from different studies.
Target: MAP/microtubule affinity-regulating kinase 4 (MARK4, Homo sapiens, UniProt Q96L34)
One construct used (Q96L34 1-752): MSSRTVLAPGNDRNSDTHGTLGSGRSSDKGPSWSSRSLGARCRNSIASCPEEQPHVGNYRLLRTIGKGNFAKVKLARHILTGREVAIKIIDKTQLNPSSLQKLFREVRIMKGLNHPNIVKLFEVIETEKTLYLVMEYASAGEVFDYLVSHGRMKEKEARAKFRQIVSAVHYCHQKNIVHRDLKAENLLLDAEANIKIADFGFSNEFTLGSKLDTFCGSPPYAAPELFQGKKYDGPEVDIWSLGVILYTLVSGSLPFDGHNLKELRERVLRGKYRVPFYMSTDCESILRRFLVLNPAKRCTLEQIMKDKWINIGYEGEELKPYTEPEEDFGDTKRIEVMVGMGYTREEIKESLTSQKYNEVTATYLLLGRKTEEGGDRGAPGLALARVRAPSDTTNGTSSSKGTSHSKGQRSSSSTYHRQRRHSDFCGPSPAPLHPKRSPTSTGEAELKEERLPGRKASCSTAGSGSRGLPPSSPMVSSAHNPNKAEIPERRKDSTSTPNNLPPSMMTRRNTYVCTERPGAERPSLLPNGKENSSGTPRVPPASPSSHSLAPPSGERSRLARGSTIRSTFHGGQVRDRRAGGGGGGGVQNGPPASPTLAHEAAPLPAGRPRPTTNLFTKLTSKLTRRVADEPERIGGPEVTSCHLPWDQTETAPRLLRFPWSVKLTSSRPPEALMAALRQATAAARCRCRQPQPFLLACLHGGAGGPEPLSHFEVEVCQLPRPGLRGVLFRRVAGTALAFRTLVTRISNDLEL

Nc1c(C(=O)NCc2ccc(C(=O)NCCCC3CCCCC3)cc2)cnn1-c1ccccc1
remaining binding (cell-free assay; competition with immobilised ligand; 0.1 µM): 76%

CN(C)c1ncc(F)c(-c2cnn3ncccc23)n1
remaining binding (binding; 1 µM): 100%

COc1cnc(Nc2cccc(S(N)(=O)=O)c2)nc1N1CCN(c2ccccc2)C(=O)C1
remaining binding (binding; competition with immobilised ligand; 1 µM): 100%

c1cnn2ncc(-c3ccnc(N4CCC45COC5)n3)c2c1
remaining binding (binding; 1 µM): 84%

O=C(c1ccc(Nc2ncc(Cl)c(-c3ccc(Cl)s3)n2)cc1)N1CCC(N2CCCC2)CC1
remaining binding (binding; competition with immobilised ligand; 1 µM): 23%

CC(=O)Nc1c(C(C)=O)c(=O)n(C)c2nc(-c3ccc(Cl)cc3Cl)c(-c3ccc(Cl)cc3)cc12
remaining binding (cell-free assay; competition with immobilised ligand; 1 µM): 100%

Cc1cnn2ncc(-c3ccnc(N(C)C)n3)c2c1
remaining binding (binding; 1 µM): 91%

FC(F)(F)Oc1cccc(-c2cnc3ccc(-c4ccncc4)nn23)c1
remaining binding (cell-free assay; competition with immobilised ligand; 5 µM): 80%

O=C(NCC1CCOCC1)c1n[nH]cc1NC(=O)c1c(F)cccc1F
remaining binding (binding; competition with immobilised ligand; 1 µM): 98%

C[C@@H]1CCN(c2nccc(-c3cnn4ncccc34)n2)C1
remaining binding (binding; 1 µM): 100%

COc1ccc2c(O[C@@H]3C[C@H]4C(=O)N[C@]5(C(=O)O)CC5/C=C\CCCCC[C@H](NC(=O)OC5CCCC5)C(=O)N4C3)cc(-c3csc(NC(=O)C(C)C)n3)nc2c1C (some centres unmarked)
remaining binding (cell-free assay; competition with immobilised ligand; 1 µM): 99%

Cc1cnc(Nc2ccc(C(=O)N3CCC(N4CCCC4)CC3)cc2)nc1-c1cc2ccccc2s1
remaining binding (binding; competition with immobilised ligand; 1 µM): 35%

COc1ccnn2ncc(-c3ccnc(N(C)C)n3)c12
remaining binding (binding; 1 µM): 100%

O=C(c1ccc(Nc2ncc(Cl)c(-c3cc4ccccc4s3)n2)cc1)N1CCC(N2CCCC2)CC1
remaining binding (binding; competition with immobilised ligand; 1 µM): 28%

O=C(O)c1cc(-c2ccc(C3CCNCC3)cc2)c2ccc(-c3ccc(C(F)(F)F)cc3)cc2c1
remaining binding (cell-free assay; competition with immobilised ligand; 1 µM): 100%

CN(C)c1nccc(-c2cnc3ncccn23)n1
remaining binding (binding; 1 µM): 93%

FC(F)(F)c1ccc2c(c1)nc(-c1cccnc1)n2C1CC1
remaining binding (cell-free assay; competition with immobilised ligand; 1 µM): 100%

CCN1CCN(Cc2ccc(C(=O)Nc3ccc(C)c(Oc4ccc5c(c4)CC(=O)N5)c3)cc2C(F)(F)F)CC1
remaining binding (binding; competition with immobilised ligand; 1 µM): 88%

CCCOc1ccc([C@H]2[C@H](C(=O)O)[C@@H](c3ccc4c(c3)OCO4)CN2CC(=O)Nc2c(CC)cccc2CC)cc1
remaining binding (cell-free assay; competition with immobilised ligand; 1 µM): 97%

c1cncc(-c2cccc(Nc3nccc(NC4CCCCC4)n3)c2)c1
remaining binding (binding; competition with immobilised ligand; 10 µM): 80%
